Compound activity: PubChem BioAssay, several laboratories
RanGTP-Imp inh – inhibitors of RanGTP-importin-beta interaction, primary screen, biochemical, FRET, CFP-Ran, YFP-importin-beta, homogeneous; cell-free CFP-Ran/YFP-importin-beta FRET ratio; inhibition, % (concentration not given with the values); 300,000 compounds, 1.1% hits; AID 2216;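 active means more than half of the replicate wells show a fall in the fluorescence ratio signal beyond about 16%, limit read from the data, passing the limit was not always enough; inconclusive means exactly half of the replicate wells pass the set limit; inactive means fewer than half of replicates pass the limit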
FAS TE block – FAS thioesterase (human) inhibition; recombinant FAS-TE, OMFH fluorogenic substrate, fluorescence endpoint; inhibition, % at 15 µM; 360,000 compounds, 0.67% hits; AID 602261;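 active means compounds whose normalised, plate-corrected inhibition of enzyme fluorescence in the single-dose primary screen is 50% or more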
Target sequence (P49327 whole entry, looked up): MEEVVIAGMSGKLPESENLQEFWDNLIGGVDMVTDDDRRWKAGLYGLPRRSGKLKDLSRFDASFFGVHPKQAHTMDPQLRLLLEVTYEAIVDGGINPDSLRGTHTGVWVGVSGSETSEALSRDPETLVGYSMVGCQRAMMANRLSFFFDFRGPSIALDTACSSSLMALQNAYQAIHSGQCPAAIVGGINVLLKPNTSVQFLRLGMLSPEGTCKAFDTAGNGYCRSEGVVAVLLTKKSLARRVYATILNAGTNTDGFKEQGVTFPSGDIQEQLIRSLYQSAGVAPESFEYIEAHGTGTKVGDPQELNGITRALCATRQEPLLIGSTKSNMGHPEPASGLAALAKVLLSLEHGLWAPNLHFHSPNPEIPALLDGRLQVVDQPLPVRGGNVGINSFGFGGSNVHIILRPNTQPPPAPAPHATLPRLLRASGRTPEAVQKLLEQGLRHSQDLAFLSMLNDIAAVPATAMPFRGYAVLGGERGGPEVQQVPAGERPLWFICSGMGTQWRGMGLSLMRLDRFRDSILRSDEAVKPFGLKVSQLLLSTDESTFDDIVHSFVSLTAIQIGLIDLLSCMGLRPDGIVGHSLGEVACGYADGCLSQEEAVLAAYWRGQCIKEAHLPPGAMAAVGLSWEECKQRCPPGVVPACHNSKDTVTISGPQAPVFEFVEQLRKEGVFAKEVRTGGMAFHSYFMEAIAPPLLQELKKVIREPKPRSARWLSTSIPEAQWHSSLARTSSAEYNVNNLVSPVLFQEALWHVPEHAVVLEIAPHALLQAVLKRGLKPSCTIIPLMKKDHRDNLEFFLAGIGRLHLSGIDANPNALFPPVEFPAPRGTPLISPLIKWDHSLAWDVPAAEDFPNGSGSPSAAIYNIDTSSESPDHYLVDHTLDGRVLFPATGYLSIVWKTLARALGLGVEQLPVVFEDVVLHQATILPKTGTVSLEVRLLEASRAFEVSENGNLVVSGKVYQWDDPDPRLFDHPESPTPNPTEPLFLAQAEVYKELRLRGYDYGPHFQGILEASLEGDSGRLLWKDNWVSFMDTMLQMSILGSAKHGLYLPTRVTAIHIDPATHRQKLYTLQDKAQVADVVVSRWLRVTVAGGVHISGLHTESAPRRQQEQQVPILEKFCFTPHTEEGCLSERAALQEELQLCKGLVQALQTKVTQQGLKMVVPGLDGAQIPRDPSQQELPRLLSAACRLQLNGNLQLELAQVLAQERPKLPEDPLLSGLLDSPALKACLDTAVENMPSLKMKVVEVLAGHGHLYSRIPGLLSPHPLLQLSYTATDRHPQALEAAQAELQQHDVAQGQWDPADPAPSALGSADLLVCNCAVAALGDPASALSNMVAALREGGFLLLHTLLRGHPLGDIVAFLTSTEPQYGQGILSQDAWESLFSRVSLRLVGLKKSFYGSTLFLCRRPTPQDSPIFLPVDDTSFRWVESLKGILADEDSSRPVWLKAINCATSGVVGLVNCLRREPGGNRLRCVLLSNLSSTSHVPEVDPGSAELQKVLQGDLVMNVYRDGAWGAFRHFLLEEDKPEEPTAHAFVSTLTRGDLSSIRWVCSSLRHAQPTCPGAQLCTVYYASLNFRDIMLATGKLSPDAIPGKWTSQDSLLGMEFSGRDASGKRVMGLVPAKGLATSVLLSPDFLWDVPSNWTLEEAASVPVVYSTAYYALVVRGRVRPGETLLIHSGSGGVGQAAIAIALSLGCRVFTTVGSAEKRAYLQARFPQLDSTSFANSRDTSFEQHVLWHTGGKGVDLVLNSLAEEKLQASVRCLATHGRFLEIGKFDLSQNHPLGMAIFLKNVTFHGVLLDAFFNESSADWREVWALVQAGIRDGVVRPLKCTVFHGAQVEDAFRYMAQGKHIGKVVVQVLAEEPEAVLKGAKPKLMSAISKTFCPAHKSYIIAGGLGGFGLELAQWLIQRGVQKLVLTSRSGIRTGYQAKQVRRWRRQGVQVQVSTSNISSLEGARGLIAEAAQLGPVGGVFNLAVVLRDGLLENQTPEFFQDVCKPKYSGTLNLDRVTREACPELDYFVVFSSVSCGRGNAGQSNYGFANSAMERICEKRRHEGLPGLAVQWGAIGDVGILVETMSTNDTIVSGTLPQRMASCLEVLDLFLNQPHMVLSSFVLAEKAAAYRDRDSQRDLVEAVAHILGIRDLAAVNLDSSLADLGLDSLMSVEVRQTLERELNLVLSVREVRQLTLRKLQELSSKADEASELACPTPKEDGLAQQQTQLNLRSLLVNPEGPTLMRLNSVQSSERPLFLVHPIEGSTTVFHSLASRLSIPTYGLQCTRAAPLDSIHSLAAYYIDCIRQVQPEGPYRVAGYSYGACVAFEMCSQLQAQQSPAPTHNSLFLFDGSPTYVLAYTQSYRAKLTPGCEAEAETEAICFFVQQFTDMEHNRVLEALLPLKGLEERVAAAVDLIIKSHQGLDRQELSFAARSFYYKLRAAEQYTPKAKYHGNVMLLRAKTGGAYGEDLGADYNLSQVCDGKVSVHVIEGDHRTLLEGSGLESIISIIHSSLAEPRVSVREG
Calpain2 inh – blocks pig calpain II enzyme activity. 220,000 compounds, 0.37% hits. purified calpain II, fluorogenic peptide substrate, 30 min. inhibition, % at 16 µM;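 active means inhibition above about 50%, limit read from the data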
Runt-SMMHC FRET – Runt domain-CBFb-SMMHC interaction inhibition | Q01196+Q13951 | Cerulean-Runt/Venus-CBFb-SMMHC FRET ratio 530/480, 1 h | inhibition, % at 20 µM | 220,000 compounds, 0.74% hits | AID 1434;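 active means mean inhibition across duplicate retests at 20 µM reaching about 50%, limit read from the data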;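 further: inhibitors lower the FRET ratio by blocking Runt binding to CBFb-SMMHC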
Runt-CBFb FRET – blocks binding of human RUNX1 Runt domain to CBFb. Cerulean-Runt/Venus-CBFb FRET ratio 530/480, 1 h. inhibition, % at 20 µM. 220,000 compounds, 0.46% hits;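 active means inhibition over about 50% at 20 µM in the single-dose screen, limit read from the data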
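Schedule: protein complex preformed 1 h, compound exposure 1 h, room temperature, dark; test system: Cerulean-labeled Runt domain protein; amount: 100 nM per protein; buffer or medium: Tris 50 mM pH 7.5, KCl, K2SO4, 0.01% BSA; read-out: loss of energy transfer signal; detection: FRET fluorescence; controls: 5 µM unlabeled CBFb as full-inhibition high control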
Each line names hits and unclear results; the compound was inactive in the other large screens. Most compounds without a hit are left out; they make up all but 2.1% or so of the library.

CC1(C(=O)NS(=O)(=O)c2ccc(C#N)cc2)CCN1C(=O)CC1CC1 (centres undefined)	none (no result: RanGTP-Imp inh, Calpain2 inh, Runt-SMMHC FRET, Runt-CBFb FRET)
O=c1nc(/C=C/c2ccc(-c3ccc(F)cc3)o2)cc(C(F)(F)F)[nH]1	Runt-SMMHC FRET 80.9, Runt-CBFb FRET 106.1 (no result: FAS TE block)
COc1ccc([N+](=O)[O-])cc1NCC(=O)Nc1cc(S(=O)(=O)N2CCCCC2)ccc1C	none (no result: RanGTP-Imp inh, Calpain2 inh, Runt-SMMHC FRET, Runt-CBFb FRET)
COCCN1C=C(C(=O)OC)C(c2ccccc2Cl)C(C(=O)OC)=C1	RanGTP-Imp inh 58, Runt-SMMHC FRET 86, Runt-CBFb FRET 64
O=C(CN(CCc1ccccc1)S(=O)(=O)c1ccc(Cl)cc1)N/N=C/c1ccccc1C(=O)O	RanGTP-Imp inh 20
CCc1cc2c(CN3CCN(C)CC3)cc(=O)oc2cc1O	RanGTP-Imp inh 114, Runt-SMMHC FRET 57
CCN1CCN(c2nc3ccccn3c(=O)c2/C=C(\C#N)S(=O)(=O)c2ccccc2)CC1	RanGTP-Imp inh 76.8
COC(=O)c1cc2c(s1)-c1cc(F)ccc1OC2	none
COc1ccc(Cl)cc1S(=O)(=O)N1CCCC(C(=O)N2CCOCC2)C1 (centres undefined)	none (no result: Calpain2 inh, Runt-SMMHC FRET, Runt-CBFb FRET)
N#CC(c1cccc(Cl)c1)c1ccc2c(C(F)(F)F)cc(C(F)(F)F)nc2n1 (centres undefined)	Calpain2 inh 63
Cc1c([N+](=O)[O-])cc(N2C(=O)C=CC2=O)cc1[N+](=O)[O-]	none (no result: RanGTP-Imp inh, Calpain2 inh, Runt-SMMHC FRET, Runt-CBFb FRET)
COc1ccc(/C=C(/NC(=O)c2ccc(OC)c(OC)c2)C(=O)NCCc2c[nH]c3ccccc23)cc1	none
N#Cc1c(-c2ccccc2)c(-c2ccccc2)nn(CC(=O)NNC(=O)Nc2ccccc2)c1=O	none
CC(C)Cc1nnc(NC(=O)c2ccc3c(c2)NC(=O)C(C)S3)s1 (centres undefined)	none (no result: Calpain2 inh, Runt-SMMHC FRET, Runt-CBFb FRET)
COc1ccc(CN(Cc2ccc(OC)cc2)S(=O)(=O)c2ccc(-n3cnnn3)c(C)c2)cc1	RanGTP-Imp inh 27.1
Cc1cc(S(=O)(=O)N2CCOCC2)ccc1OCC(=O)Nc1ccc(F)cc1F	none (no result: Calpain2 inh, Runt-SMMHC FRET, Runt-CBFb FRET)
COc1cc(/C=C(\C#N)C(=O)Nc2cccc3ncccc23)ccc1O	RanGTP-Imp inh 63, Runt-SMMHC FRET 92, Runt-CBFb FRET 84 (no result: FAS TE block)
COCCNc1c2c(c(C#N)c3nc4ccccc4n13)CCCC2	RanGTP-Imp inh 21, Runt-SMMHC FRET 75
O=c1oc2ccccc2n1CCn1c2ccccc2c2nc3ccccc3nc21	RanGTP-Imp inh 28
CCN(C(=O)Cn1c(Cl)nc2c1c(=O)n(C)c(=O)n2C)C1CCCCC1	none (no result: RanGTP-Imp inh, Calpain2 inh, Runt-SMMHC FRET, Runt-CBFb FRET)
COC(CNC(=O)c1ccc(Cn2c(=S)[nH]c3cc4c(cc3c2=O)OCO4)cc1)OC	RanGTP-Imp inh 125.2
COCC(C)n1c(SCC(=O)N2CC(=O)Nc3ccccc32)nc2ccccc2c1=O (centres undefined)	none (no result: RanGTP-Imp inh, Calpain2 inh, Runt-SMMHC FRET, Runt-CBFb FRET)
CCCC1OC23CCCCC2C(C#N)(C(=N)O3)C1(C#N)C#N (centres undefined)	RanGTP-Imp inh 33.3
CC(C)c1ccc(NC(=O)C(c2ccccc2)N(C)C(=O)CCc2c[nH]c3ccccc23)cc1 (centres undefined)	none (no result: Calpain2 inh, Runt-SMMHC FRET, Runt-CBFb FRET)
CC1(C)Cc2c(c(N3CCOCC3)nc3snc(NC(=O)c4ccccc4)c23)CO1	none
COc1ccc(C(=O)N2N=C(c3ccc(NS(C)(=O)=O)cc3)CC2c2cccs2)cc1 (centres undefined)	none (no result: Calpain2 inh, Runt-SMMHC FRET, Runt-CBFb FRET)
N#CCc1nc(C(c2ccccc2)c2ccccc2)no1	none (no result: Calpain2 inh, Runt-SMMHC FRET, Runt-CBFb FRET)
CCc1cc2c3c(c(=O)oc2cc1O)CCCC3	RanGTP-Imp inh inconclusive, Runt-SMMHC FRET 144, Runt-CBFb FRET 96
COC(=O)c1c(NC(=O)C2CCCCC2)sc2c1CCN(C(C)C)C2	RanGTP-Imp inh 57 (no result: Calpain2 inh, Runt-SMMHC FRET, Runt-CBFb FRET)
Nc1ccc(C(=O)Nc2ccco2)cc1	RanGTP-Imp inh 37
COC(=O)c1ccc(NC(=O)c2cc[n+](Cc3ccccc3)cc2)cc1	none (no result: Calpain2 inh, Runt-SMMHC FRET, Runt-CBFb FRET)
CC(=O)c1ccc(Nc2c3c(c(C#N)c4nc5ccccc5n24)CCC3)cc1	RanGTP-Imp inh 31, Runt-SMMHC FRET 68 (no result: FAS TE block)
Cc1ccc(C(=O)NNS(=O)(=O)c2ccc(F)cc2)cc1	none (no result: Calpain2 inh, Runt-SMMHC FRET, Runt-CBFb FRET)
CCOCCCn1c(=N)c(S(=O)(=O)c2ccccc2)cc2c(=O)n3cc(C)ccc3nc21	RanGTP-Imp inh 160 (no result: Calpain2 inh, Runt-SMMHC FRET, Runt-CBFb FRET)
Cc1ccc(O)c(O)c1	none (no result: FAS TE block, Calpain2 inh, Runt-SMMHC FRET, Runt-CBFb FRET)
COc1ccc2cc1Oc1ccc(cc1)C[C@H]1c3c(cc(OC)c4c3Oc3c(ccc5c3[C@H](C2)N(C)CC5)O4)CCN1C	FAS TE block 66 (no result: RanGTP-Imp inh, Calpain2 inh, Runt-SMMHC FRET, Runt-CBFb FRET)
CN1CCc2c(sc(/N=C/c3ccco3)c2C(N)=O)C1	Runt-SMMHC FRET 62.5, Runt-CBFb FRET 106.1
CCCOc1ccc(-c2nn(-c3ccccc3)cc2/C=C2\SC(N)=NC2=O)cc1	RanGTP-Imp inh 19
C[C@H](CO)N1C[C@H](C)[C@@H](CN(C)C(=O)Nc2ccccc2)Oc2c(NC(=O)NC3CCCCC3)cccc2C1=O	none (no result: RanGTP-Imp inh, Calpain2 inh, Runt-SMMHC FRET, Runt-CBFb FRET)
Cc1ccc(C(=O)C2=C(O)C(=O)N(CCN3CCOCC3)C2c2ccccn2)o1 (centres undefined)	RanGTP-Imp inh 22.8 (no result: FAS TE block)
COc1ccc(CNC(=O)/C=C/c2ccccc2[N+](=O)[O-])cc1	none
O=C(CN(Cc1ccc(F)cc1)C(=O)CNS(=O)(=O)c1ccccc1)NCc1ccco1	none (no result: Calpain2 inh, Runt-SMMHC FRET, Runt-CBFb FRET)
O=C(O)c1ccccc1-c1ccc(C=c2sc3nc4cc(Br)cnc4n3c2=O)o1	none (no result: RanGTP-Imp inh, Calpain2 inh, Runt-SMMHC FRET, Runt-CBFb FRET)
COc1ccccc1C(=O)COC(=O)Cn1[nH]c(=O)c2ccccc2c1=O	RanGTP-Imp inh inconclusive (no result: Calpain2 inh, Runt-SMMHC FRET, Runt-CBFb FRET)
CC1CCN(C(=O)CSc2nc3ccccc3s2)CC1	RanGTP-Imp inh 28.1
Cc1cccc(-n2c(=O)c(C#N)cc3c(=O)n4ccccc4nc32)c1	RanGTP-Imp inh 127.6, Runt-SMMHC FRET 59.0
CC(C)(C)c1ccc(CC(=O)N2CCC2(C)C(=O)NS(=O)(=O)c2ccc3c(c2)CCO3)cc1 (centres undefined)	none (no result: RanGTP-Imp inh, Calpain2 inh, Runt-SMMHC FRET, Runt-CBFb FRET)
Cn1c(NCc2ccco2)nc2c1c(=O)n(Cc1ccc(Cl)c(Cl)c1)c(=O)n2C	Calpain2 inh 86
COc1cc([N+](=O)[O-])cc(/C=N/NC(=O)c2cc(-c3ccccc3)nc3ccccc23)c1O	none
CN1CCc2c(sc(NC(=O)C3CCN(S(=O)(=O)c4cccs4)CC3)c2C(N)=O)C1	RanGTP-Imp inh 132 (no result: Calpain2 inh, Runt-SMMHC FRET, Runt-CBFb FRET)
Cc1cc(C)c2nc(N3CCCN(C(=O)c4ccco4)CC3)c(C#N)cc2c1	RanGTP-Imp inh 89, Runt-SMMHC FRET 70
CN1CCc2c(sc(/N=C/c3cccs3)c2C(N)=O)C1	RanGTP-Imp inh inconclusive, Runt-SMMHC FRET 65.0, Runt-CBFb FRET 80.6
CC(=O)c1ccc(N(CC(=O)NC2CCCCC2)C(=O)CNC(=O)c2ccco2)cc1	none (no result: Calpain2 inh, Runt-SMMHC FRET, Runt-CBFb FRET)
CC(OC(=O)/C(C#N)=C/c1ccc(N(C)C)cc1)C(=O)N(C)Cc1ccccc1 (centres undefined)	RanGTP-Imp inh 80.9 (no result: Calpain2 inh, Runt-SMMHC FRET, Runt-CBFb FRET)
Cc1cccc2cc(C#N)c(N3CCC(O)CC3)nc12	RanGTP-Imp inh 29, Runt-SMMHC FRET 71
COc1ccc(S(=O)(=O)N2CCCCC2)cc1NC(=O)CCNC(=O)c1ccc(Cl)cc1	none (no result: RanGTP-Imp inh, Calpain2 inh, Runt-SMMHC FRET, Runt-CBFb FRET)
COC(=O)c1sccc1NC(=O)c1ccc(Cl)s1	none
COC(=O)c1ccc(C(=O)OC)c(NC(=S)N2CCN(C)CC2)c1	RanGTP-Imp inh 31.7
Cc1cc2c(cc1S(=O)(=O)NCc1ccc(N(C)C)cc1)OCC(=O)N2	none (no result: Calpain2 inh, Runt-SMMHC FRET, Runt-CBFb FRET)
COc1ccc(CNc2nc3c(c(=O)n(Cc4ccc(Cl)cc4)c(=O)n3C)n2C)cc1	Calpain2 inh 84
CC(=O)c1cc2c(s1)-c1cc(F)ccc1OC2	Runt-SMMHC FRET 88.1
